Results reported in PMC4758401 (Diabetes, Obesity & Metabolism, 2015).
Like-named read-outs stand apart in the source and are kept apart here.

Experiments:
Type in all cases: in vivo, patients with type 1 diabetes
[1] = Adverse events and hypoglycaemia
Method in brief: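 Four-way crossover in adults with type 1 diabetes, one visit per arm over 4 weeks. Before a 600-kcal breakfast, each arm received subcutaneous regular insulin at 30% below the usual rapid-analogue dose, plus a separate masked injection of test compound (6, 9 or 12 mcg/U insulin) or volume-matched placebo. Symptomatic hypoglycaemia was tracked for 24 h after dosing; adverse events were recorded on- and off-treatment.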

plasma glucose = tested on: plasma glucose
glucagon = settings: for Reduction of AUC0–3 h for glucagon: p < 0.05
Method in brief: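 Same crossover design: test compound at 6, 9 or 12 mcg/U insulin or volume-matched placebo, each injected separately alongside subcutaneous regular insulin (30% reduced dose) just before a standard 600-kcal breakfast. Plasma immunoreactive glucagon was measured by radioimmunoassay in samples taken at −15, −5, 15, 30, 45, 60, 90, 120, 150 and 180 min. Incremental AUC0–3 h from baseline was compared with placebo by a linear mixed-effects model (sequence, period, treatment, random patient), two-sided 0.05.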

[2] = all ratios (6, 9 or 12 mcg/unit insulin)

CC[C@H](C)[C@H](NC(=O)[C@@H]1CCCN1C(=O)CNC(=O)[C@H](Cc1ccccc1)NC(=O)[C@H](CC(N)=O)NC(=O)[C@H](CC(N)=O)NC(=O)[C@H](CO)NC(=O)[C@H](CO)NC(=O)[C@H](Cc1c[nH]cn1)NC(=O)[C@@H](NC(=O)[C@H](CC(C)C)NC(=O)[C@H](Cc1ccccc1)NC(=O)[C@H](CC(N)=O)NC(=O)[C@H](C)NC(=O)[C@H](CC(C)C)NC(=O)[C@H](CCCNC(=N)N)NC(=O)[C@H](CCC(N)=O)NC(=O)[C@@H](NC(=O)[C@H](C)NC(=O)[C@@H]1CSSC[C@H](NC(=O)[C@@H](N)CCCCN)C(=O)N[C@@H](CC(N)=O)C(=O)N[C@@H]([C@@H](C)O)C(=O)N[C@@H](C)C(=O)N[C@@H]([C@@H](C)O)C(=O)N1)[C@@H](C)O)C(C)C)C(=O)N[C@@H](CC(C)C)C(=O)N1CCC[C@H]1C(=O)N1CCC[C@H]1C(=O)N[C@H](C(=O)N[C@@H](CC(N)=O)C(=O)N[C@H](C(=O)NCC(=O)N[C@@H](CO)C(=O)N[C@@H](CC(N)=O)C(=O)N[C@H](C(=O)N[C@@H](Cc1ccc(O)cc1)C(N)=O)[C@@H](C)O)C(C)C)[C@@H](C)O [pramlintide]
Tolerability ([1]; all ratios (6, 9, 12 mcg/U insulin), single meal-time injection): well tolerated
Symptomatic hypoglycaemia ([1]; during the 24‐h period after pramlintide administration, all ratios): No symptomatic hypoglycaemia occurred
Nausea ([1]; one patient, accompanying each pramlintide/insulin ratio, able to complete each test meal): mild nausea
Mild, asymptomatic hypoglycaemia between test meal days ([1]; one patient, after pramlintide 12 mcg/U): hypoglycaemia 5 and 7 days after receiving pramlintide 12 mcg/U
Reduction of AUC0–3 h for glucose (plasma glucose; 6 mcg/U ratio vs placebo/insulin, p < 0.001): 60%
Glucose incremental AUC0–3 h, LS mean difference (plasma glucose; 6 mcg–placebo, p <0.001): -205.98 mg·h/dL
Glucose incremental AUC0–3 h, LS mean difference (plasma glucose; 6–9 mcg, p 0.890): -6.04 mg·h/dL
Glucose incremental AUC0–3 h, LS mean difference (plasma glucose; 6–12 mcg, p 0.343): 40.63 mg·h/dL
Glucose incremental AUC0–3 h, LS mean difference (plasma glucose; 9 mcg–placebo, p <0.001): -199.93 mg·h/dL
Glucose incremental AUC0–3 h, LS mean difference (plasma glucose; 9–12 mcg, p 0.280): 46.67 mg·h/dL
Glucose incremental AUC0–3 h, LS mean difference (plasma glucose; 12 mcg–placebo, p <0.001): -246.60 mg·h/dL
Reduction of 0–3‐h glucose increments (plasma glucose; [2]): > 50%
Reduction of AUC0–3 h for glucagon (glucagon; 6 mcg/U ratio vs placebo/insulin): 57%
Glucagon incremental AUC0–3 h, LS mean difference (glucagon; 6 mcg–placebo, p 0.041): -14.23 pg·h/mL
Glucagon incremental AUC0–3 h, LS mean difference (glucagon; 6–9 mcg, p 0.934): 0.57 pg·h/mL
Glucagon incremental AUC0–3 h, LS mean difference (glucagon; 6–12 mcg, p 0.945): -0.47 pg·h/mL
Reduction of AUC0–3 h for glucagon (glucagon; 9 mcg/U ratio vs placebo/insulin): 59%
Glucagon incremental AUC0–3 h, LS mean difference (glucagon; 9 mcg–placebo, p 0.034): -14.80 pg·h/mL
Glucagon incremental AUC0–3 h, LS mean difference (glucagon; 9–12 mcg, p 0.879): -1.05 pg·h/mL
Reduction of AUC0–3 h for glucagon (glucagon; 12 mcg/U ratio vs placebo/insulin): 55%
Glucagon incremental AUC0–3 h, LS mean difference (glucagon; 12 mcg–placebo, p 0.046): -13.75 pg·h/mL
Reduction of 0–3‐h glucagon increments (glucagon; [2]): > 50%
